Screening results from PubChem.
In the library only some 0.99% were active in any assay of this set; here they are far more common.
ABCB1 inh: inhibitors of human ABCB1 transporter, ABCG2 counter-screen. P08183. CCRF-Adr cells, JC-1 efflux, flow cytometry. inhibition, % at 6.6 µM. 190,000 compounds, 0.067% hits; in the data active = inhibition above about 40%;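 note: 0% = vehicle and 100% = reference inhibitor; higher value means more JC-1 retained so stronger ABCB1 efflux block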
ABCG2 inh: inhibitors of human ABCG2 transporter, ABCB1 counter-screen; IgMXP3 cells, JC-1 efflux, flow cytometry; inhibition, % at 6.6 µM; Q9UNQ0; AID 1325; 190,000 compounds, 0.1% hits;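 active = inhibition above 80%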;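 note: 0% = DMSO and 100% = nicardipine control wells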
Target sequence (Q9UNQ0 whole entry, looked up): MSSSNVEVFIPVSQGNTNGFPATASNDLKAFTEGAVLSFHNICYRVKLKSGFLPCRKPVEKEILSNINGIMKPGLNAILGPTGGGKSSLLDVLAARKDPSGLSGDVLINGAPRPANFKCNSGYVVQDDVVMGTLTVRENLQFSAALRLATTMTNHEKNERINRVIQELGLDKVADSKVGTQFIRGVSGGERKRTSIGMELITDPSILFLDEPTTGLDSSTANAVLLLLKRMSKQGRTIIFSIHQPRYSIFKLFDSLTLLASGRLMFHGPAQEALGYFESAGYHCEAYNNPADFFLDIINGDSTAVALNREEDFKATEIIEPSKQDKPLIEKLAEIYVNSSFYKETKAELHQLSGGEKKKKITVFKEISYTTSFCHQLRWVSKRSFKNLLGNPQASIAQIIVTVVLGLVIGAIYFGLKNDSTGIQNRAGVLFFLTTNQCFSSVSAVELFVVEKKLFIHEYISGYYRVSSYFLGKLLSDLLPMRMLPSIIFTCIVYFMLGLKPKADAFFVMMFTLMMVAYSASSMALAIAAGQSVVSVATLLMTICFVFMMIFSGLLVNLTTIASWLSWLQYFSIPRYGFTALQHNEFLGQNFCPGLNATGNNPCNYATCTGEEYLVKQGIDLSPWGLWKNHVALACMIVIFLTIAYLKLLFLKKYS
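Test system: IgMXP3 (ABCG2) plus far-red-tagged CCRF-Adr (ABCB1) cells / Amount: 3 million cells/mL in well / Reagent: JC-1 transporter substrate / Timing: 10 min compound exposure, 25 °C / Signal: flow cytometry, 530 nm JC-1 signal / Read-out: percent efflux inhibition, scaled nicardipine 100% to DMSO 0% / Benchmarks: nicardipine as high control, DMSO as low control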
GRK2 inh: human GRK2 inhibition via aptamer displacement; bead flow cytometry, FAM-aptamer displacement from GRK2; 330,000 compounds, 0.59% hits; P25098; inhibition of aptamer binding, % at 10 µM;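 active = inhibition of aptamer binding above 40%, roughly 3 SD of noise, on plates passing a quality check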;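 note: median bead fluorescence of bound FAM aptamer so fluorescent compounds give negative values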
Ins promoter up: MIN6 insulin promoter up-regulation | 190,000 compounds, 0.3% hits | AID 1625 | MIN6 insulin promoter-GFP reporter, high-content imaging; stronger effect = higher value | z-score at 5 µM;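 active = z-score above 3 at 5 µM with at least 500 cells counted in the well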
Tn7 DDE FP: inhibitors of Tn7 peptide binding to human fibrin DD(E); 370,000 compounds, 0.13% hits; inhibition, % at 8.3 µM; P02675; FP displacement of FITC-Tn7 peptide from fibrin DD(E); 0% = median of compound wells per plate;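 active = inhibition above the mean of compounds falling within the control limits plus 3 SD of them, cut at about 14% in these data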;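 note: 0% = plate median of compound wells and 100% = 10 µM Aha-Tn7 peptide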
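Assay system: human fibrin DD(E). Input: DD(E) 2 µM final. Medium: Tris buffer with calcium and detergent, pH 7.8. Compound dosing: single point at 8.3 µM. Timing: 10 min plus 3 h, room temperature. Technique: fluorescence polarization of the labelled Tn7 tracer. Read-out: percent inhibition. Replicates: singlicate testing.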
DDE Tn6 FP inh: inhibitors of Tn6 peptide binding to human fibrin DD(E); P02675; Fibrin DD(E) TRITC-Tn6 fluorescence polarization displacement; inhibition, % at 8.3 µM; 370,000 compounds, 0.21% hits; AID 720509;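 active = inhibition above a per-campaign cutoff: mean of compounds within control limits plus 3 SD, cut at about 15% in these data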;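 note: 0% = median of all compound wells on the plate and 100% = blocking peptide control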
* marks the source's active call; other numbers are inactive results; · = not tested or not shown; + = active, no number.

SMILES	ABCB1 inh	ABCG2 inh	GRK2 inh	Ins promoter up	Tn7 DDE FP	DDE Tn6 FP inh
C/C=C(\C)C(=O)Nc1cccc(C2=NOC3(C2)C[C@@H](C(N)=O)N(C(=O)c2ccccc2C(=O)c2ccccc2)C3)c1 (some centres undefined)	·	·	5.0	0.89	-5.3	2.6
CCOC(=O)NC(=O)/C(C#N)=C\Nc1ccc(Cl)cc1Cl	0.1	5.9	0.0	0.11	-3.2	-2.4
Cc1ccc2c(c1)-c1c(cnn1CC(=O)NCCc1cccc(F)c1)CO2	·	·	·	·	3.8	-2.9
O=C(NCCc1nc2ccccc2n1CCOc1ccc2cccnc2c1)C1CCCCC1	·	·	·	·	5.7	-7.1
N#CC1=C(N)NC(SCC(=O)O)=C(C#N)C12CCCC2	0.0	0.3	1.0	1.62	3.0	0.5
CCOP(=O)(OCC)C(NC(=O)C(F)(F)F)c1ccccc1 (centres undefined)	0.3	-0.2	64.0*	0.23	-0.2	-7.5
O=c1ccc(NS(=O)(=O)c2ccccc2)cn1Cc1ccc(Cl)c(Cl)c1	0.4	1.3	0.0	4.35*	1.4	3.6
CCCN(CC1CC1)c1nc(C)nc2c1nnn2Cc1ccccc1	·	·	·	·	-4.1	-0.3
Cc1c(N=Cc2nc3ccccc3n2C)c(=O)n(-c2ccccc2)n1C	1.6	89.7*	1.0	·	-1.9	3.4
Cc1ccc(N(C)c2nc(N)nc(N)c2N=O)cc1	·	·	·	·	-8.2	57.5*
CCCC(=O)Nc1ccc2c(c1)C(=O)N(C)[C@H]1CC[C@@H](CC(=O)OC)O[C@@H]1CO2	·	·	·	·	0.9	-1.9
COc1ccc(C)cc1NC(=O)COC(C)=O	-0.2	3.2	1.0	3.48*	5.6	3.2
Cc1ccc2c(c1)-c1c(cnn1CC(=O)NCCc1ccc(O)cc1)CO2	·	·	·	·	-2.3	2.7
O=C(NCc1ccc(Cl)cc1)C1CCCN(C(=O)c2ccc(Cl)cc2)C1 (centres undefined)	·	·	2.0	·	0.3	-4.2
CN1C(c2ccccc2)CC(C)(O)CC1c1ccccc1 (centres undefined)	·	·	·	·	-3.9	-4.3
Clc1ccc(OCc2nnc(-c3ccccc3Br)o2)c(Cl)c1	0.0	0.0	1.0	-1.29	-9.3	42.0*
COc1ccc2cc3c(N)nn(C(=O)c4cccc([N+](=O)[O-])c4)c3nc2c1	0.8	15.4	73.0*	0.03	-1.7	-3.5
CC(=O)c1cccc(NC(=O)C2CC(=O)N(c3ccc4c(c3)OCCO4)C2)c1 (centres undefined)	·	·	0.0	·	8.3	4.0
CC(C)[C@H](NC(=O)CC1CCCC1)C(=O)N1CCC[C@H]1C(=O)NCCc1ccccc1Cl	·	·	·	·	-1.8	0.7
CCn1c(SCC(=O)Nc2ccc(C(C)C)cc2)nnc1-c1ccc(C(C)(C)C)cc1	·	·	·	·	2.6	6.5
O=c1c2ccccc2nc(-c2ccccc2)n1O	·	·	4.0	·	10.1	15.8*
CCS(=O)(=O)C1=NN2C(=N)/C(=C\c3ccc(OS(=O)(=O)c4ccccc4)c(OC)c3)C(=O)N=C2S1	·	·	41.0*	·	·	·
Cc1ccc(-n2c(SCC(=O)Nc3ccccc3-c3ccccc3)nnc2-c2ccccn2)cc1	·	·	·	·	-1.7	2.3
O=C(/C=C/c1cc[n+](CC(=O)c2ccc3cccc4c3c2CC4)cc1)c1ccc2cccc3c2c1CC3	·	·	94.0*	-0.15	·	·
CCOc1cccc(CNc2ccc(O)cc2)c1OCc1ccccc1Cl	0.4	2.6	2.0	0.46	3.8	16.0*
SMILES	ABCB1 inh	ABCG2 inh	GRK2 inh	Ins promoter up	Tn7 DDE FP	DDE Tn6 FP inh
N#CC1=C(N)Oc2cc(N)ccc2C1c1ccsc1 (centres undefined)	-0.5	-3.6	0.0	0.05	6.9	7.5
CCN(CCNC(=O)C1CCCN(S(=O)(=O)CC)C1)c1ccccc1 (centres undefined)	0.4	1.5	0.0	3.08*	-5.1	1.6
O=C(Nc1ccccc1)Nc1cccc(C(F)(F)F)c1	0.8	7.6	0.0	-1.17	4.8	-2.8
COc1ccc(CCNC(=O)CCNC(=O)c2ccc(Br)cc2)cc1OC	0.2	30.7	1.0	1.33	1.1	2.1
CC(=O)C(=Cc1cn(-c2ccccc2)nc1-c1ccccc1)C(C)=O	0.5	11.2	1.0	3.2*	-11.1	-5.3
O=C(c1cccs1)c1no[n+]([O-])c1C(=O)c1cccs1	-0.4	-1.4	0.0	3.78*	·	·
